ChEMBL document CHEMBL1135429, “Arylaminoethyl amides as novel non-covalent cathepsin K inhibitors” (J Med Chem, 2002)
pIC50, pKi: −log10 of the molar value.

Tests used:
[1] = biological target: T1, Cathepsin K (Homo sapiens, UniProt P43235); assay: Inhibition of recombinant human cathepsin K in fluorescence assay
T1 sequence (P43235 whole entry): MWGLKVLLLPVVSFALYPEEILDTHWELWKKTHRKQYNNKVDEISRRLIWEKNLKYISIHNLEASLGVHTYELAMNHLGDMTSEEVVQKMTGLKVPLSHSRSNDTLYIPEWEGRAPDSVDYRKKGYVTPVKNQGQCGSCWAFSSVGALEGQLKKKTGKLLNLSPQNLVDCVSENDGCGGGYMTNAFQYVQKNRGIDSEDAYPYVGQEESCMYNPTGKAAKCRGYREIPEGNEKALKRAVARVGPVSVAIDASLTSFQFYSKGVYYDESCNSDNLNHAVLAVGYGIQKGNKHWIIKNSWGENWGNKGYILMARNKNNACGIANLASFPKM
Procedure, shortened: (§1)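 Each recombinant human enzyme (cathepsin K, L or S) was assayed separately. IC50 values are the mean of two independent experiments, each performed in duplicate.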

[2] = biological target: Procathepsin L (Homo sapiens, UniProt P07711); assay: Inhibition of recombinant human cathepsin L in a fluorescence assay.; procedure, shortened: as §1
Chain of Procathepsin L (P07711 whole entry): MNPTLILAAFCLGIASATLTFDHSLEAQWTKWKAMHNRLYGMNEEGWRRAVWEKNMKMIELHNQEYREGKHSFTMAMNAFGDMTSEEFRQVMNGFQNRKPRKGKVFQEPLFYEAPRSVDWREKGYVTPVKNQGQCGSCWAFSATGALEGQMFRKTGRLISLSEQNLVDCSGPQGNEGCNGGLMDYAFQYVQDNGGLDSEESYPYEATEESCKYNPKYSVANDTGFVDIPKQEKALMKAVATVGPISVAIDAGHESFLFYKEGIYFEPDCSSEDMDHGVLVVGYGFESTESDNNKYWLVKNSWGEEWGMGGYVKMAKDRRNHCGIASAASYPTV

[3] = biological target: Cathepsin S (Homo sapiens, UniProt P25774); assay: Inhibition of recombinant human cathepsin S in a fluorescence assay; procedure, shortened: as §1
Chain of Cathepsin S (P25774 whole entry): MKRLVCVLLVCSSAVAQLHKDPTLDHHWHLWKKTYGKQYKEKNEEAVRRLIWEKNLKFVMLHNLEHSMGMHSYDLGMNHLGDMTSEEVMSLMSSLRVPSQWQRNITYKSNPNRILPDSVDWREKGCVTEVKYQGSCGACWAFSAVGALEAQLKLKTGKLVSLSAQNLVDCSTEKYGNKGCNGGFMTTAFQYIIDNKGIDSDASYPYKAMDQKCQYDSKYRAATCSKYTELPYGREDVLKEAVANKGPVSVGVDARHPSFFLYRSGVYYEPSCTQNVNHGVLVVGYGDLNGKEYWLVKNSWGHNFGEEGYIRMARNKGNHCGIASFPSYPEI

[4] = biological target: Cathepsin K (Oryctolagus cuniculus); assay: Eq. constant (Ki) for inhibition of Cathepsin K was determined by progress curves, following hydrolysis of Z-Phe-Arg- Amc in the absence and presence of compound

Row | pIC50 [1] | pIC50 [2] | pIC50 [3] | pKi [4] | Structure (SMILES)
1 | 8.22 | 5.64 | 5.72 |  | COc1ccc(NCCNC(=O)[C@H](CC(C)C)NC(=O)c2ncn(-c3ccccc3Cl)n2)cc1
2 | 8.05 | < 5.00 | 6.72 | 7.96 | COc1ccc(NCCNC(=O)[C@H](CC(C)C)NC(=O)c2ncn(-c3cccc(Cl)c3Cl)n2)cc1
3 | 8.22 | < 5.00 | 5.02 | 7.82 | COc1ccc(NCCNC(=O)[C@H](CC(C)C)NC(=O)c2ccc(OCc3ccccc3)cc2)cc1
4 | > 8.52 | > 7.52 | 5.92 |  | CCCc1ccc(C(=O)N[C@@H](CC(C)C)C(=O)NCCNc2ccc(OC)cc2)cc1
5 | > 8.52 | 7.30 | 5.24 |  | COc1ccc(NCCNC(=O)[C@H](CC(C)C)NC(=O)c2ccc(C(C)C)cc2)cc1
6 | > 8.52 | 5.82 | 5.14 |  | COc1ccc(NCCNC(=O)[C@H](CC(C)C)NC(=O)c2ccc(C(C)C)cn2)cc1
